The term Km denotes the substrate concentration at which the rate is half of its maximum.

Substrate in this series: Nc1nc2[nH]cnc2c(=O)[nH]1
The series can be described thus: Activity at GDA by colorimetric assay. The gist of the method: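 Purified rabbit liver guanine deaminase, 8 × 10^-3 U, incubated with guanine at 2, 5, 7, 10, 12, 15, 17 and 20 µM plus inhibitor at 8 or 20 µM. Run in TBS (25 mM Tris-HCl, 137 mM NaCl, 2.7 mM KCl) at pH 7.4 and 25 °C. Guanine hydrolysis followed as OD change at 245 nm. Kinetic constants taken from Lineweaver–Burk plots (1/V vs 1/S).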

B1: Guanine deaminase (Homo sapiens), Q9Y2T3 (protein)
chain: MCAAQMPPLAHIFRGTFVHSTWTCPMEVLRDHLLGVSDSGKIVFLEEASQQEKLAKEWCFKPCEIRELSHHEFFMPGLVDTHIHASQYSFAGSSIDLPLLEWLTKYTFPAEHRFQNIDFAEEVYTRVVRRTLKNGTTTACYFATIHTDSSLLLADITDKFGQRAFVGKVCMDLNDTFPEYKETTEESIKETERFVSEMLQKNYSRVKPIVTPRFSLSCSETLMGELGNIAKTRDLHIQSHISENRDEVEAVKNLYPSYKNYTSVYDKNNLLTNKTVMAHGCYLSAEELNVFHERGASIAHCPNSNLSLSSGFLNVLEVLKHEVKIGLGTDVAGGYSYSMLDAIRRAVMVSNILLINKVNEKSLTLKEVFRLATLGGSQALGLDGEIGNFEVGKEFDAILINPKASDSPIDLFYGDFFGDISEAVIQKFLYLGDDRNIEEVYVGGKQVVPFSSSV
As for B1, the Km is 11.2 µM.

For the origin of these results see ChEMBL document CHEMBL1221368, “Identification of small molecule compounds with higher binding affinity to guanine deaminase (cypin) than guanine” (Bioorg Med Chem, 2010).
